Screening data deposited in PubChem BioAssay by Sanford-Burnham Center for Chemical Genomics.
CCR6 antag – blocks CCL20-driven beta-arrestin recruitment at human CCR6; P51684; inhibition, % at 20 µM; 340,000 tested, 0.49% active; AID 493098; CHO-K1 CCR6 PathHunter beta-arrestin, luminescence, CCL20-stimulated;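 active = compounds whose inhibition of the agonist-driven luminescence signal at 20 µM reaches about 50%, limit read from the data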;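 also: cells stimulated with CCL20 at 14 nM final; plate controls were DMSO with CCL20 for no effect and DMSO without agonist for full effect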
CXCR6 inh – inhibitors of human CXCR6 receptor; O00574; CHO-K1 PathHunter CXCR6 beta-arrestin, luminescence; inhibition, % at 20 µM; 360,000 tested, 0.36% active; AID 602244; in the data active = inhibition above about 34%, passing the limit was not always enough;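 also: antagonist mode with CXCL16 agonist at 10 nM final; 0% = 10 nM CXCL16 with DMSO and 100% = unstimulated wells without agonist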
EBI2 block – EBI2 (human) antagonism. EBI2 beta-arrestin recruitment, luminescence, 7a,25-OHC stimulated. 360,000 tested, 0.81% active. AID 651636. P32249. inhibition, % at 5 µM; in the data active = inhibition above about 38%;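 also: enzyme fragment complementation signal reports receptor beta-arrestin coupling in cells; 0% = agonist plus DMSO wells and 100% = wells without agonist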
Target sequence (P32249 whole entry, looked up, the tested form may be a part): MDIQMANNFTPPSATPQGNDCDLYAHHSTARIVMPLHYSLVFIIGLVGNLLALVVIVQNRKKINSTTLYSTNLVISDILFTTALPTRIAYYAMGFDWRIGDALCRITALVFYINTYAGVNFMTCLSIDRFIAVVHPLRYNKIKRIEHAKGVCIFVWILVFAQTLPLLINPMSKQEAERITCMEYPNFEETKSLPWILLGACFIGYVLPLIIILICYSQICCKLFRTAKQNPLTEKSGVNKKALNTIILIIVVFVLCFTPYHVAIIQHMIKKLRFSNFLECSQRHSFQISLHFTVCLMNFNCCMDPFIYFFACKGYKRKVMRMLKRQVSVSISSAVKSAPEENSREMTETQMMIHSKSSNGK
APJ antagonist – blocks the human apelin receptor APJ. P35414. CHO-K1 APJ beta-arrestin complementation, luminescence. inhibition, % at 20 µM. 330,000 tested, 0.32% active. AID 2521;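 active = inhibition above about 40% at 20 µM, limit read from the data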;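 also: cells challenged with 10 nM apelin-13 agonist together with compound; plate controls were apelin-13 plus DMSO wells for no effect and DMSO wells lacking apelin-13 for full effect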
APJ agonist – agonists of human APJ apelin receptor; P35414; CHO-K1 APJ PathHunter beta-arrestin, luminescence; 0% DMSO wells, 100% apelin; activation, % at 20 µM; 330,000 tested, 0.11% active; AID 2520;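 active = activation more than six SD over the plate average, tested at 20 µM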;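 also: 0% = DMSO alone and 100% = apelin-13 at 10 nM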
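Material: CHO-K1 APJ beta-arrestin complementation cell line; Input: cell density 1000 per well; Incubation: compound stimulation 90 min at 25 °C, detection 60 min; Signal: luminescence from split beta-galactosidase complementation, Galacton Star/Emerald II substrate; Controls: DMSO-only wells as negative, 10 nM Apelin-13 as positive control.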
CXCR6 confirm – CXCR6 antagonism confirmation, single concentration | shares compounds with CXCR6 inh | CHO-K1 CXCR6 PathHunter beta-arrestin, luminescence | inhibition, % at 20 µM | 700 tested, 65% active | AID 602409;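 active = mean inhibition over four retests above 40%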;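 also: receptor stimulated with 10 nM CXCL16 agonist; beta-galactosidase fragment complementation upon beta-arrestin recruitment to receptor; plate controls were CXCL16 plus DMSO for no effect and DMSO without CXCL16 for full effect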
The depositor's hits bear a star. Rows were chosen to be rich in hits. Some 1.5% of all compounds tested hit in one or more screens of this group.

CCc1ccc(C(=O)COC(=O)CNC(=O)c2ccc(Br)o2)cc1 was read as CCR6 antag 12.1, CXCR6 inh -6.4, EBI2 block -4.9, APJ antagonist 8.2 and APJ agonist -2.7.
Screening O=C(CSc1cccc2cccnc12)N1CCCC1 returned CCR6 antag 70.3*, CXCR6 inh 51.8*, EBI2 block 31.2, APJ antagonist 26.9, APJ agonist -6.7 and CXCR6 confirm 69.4*.
Screening COC(=O)Cn1nnnc1-c1nc2cc(C)c(C)cc2[nH]c1=O returned CXCR6 inh 0.6 and EBI2 block 2.2.
O=C(Cc1ccccc1)N1CCC(c2nc3ccccc3[nH]2)CC1 was read as CCR6 antag 0.2, CXCR6 inh 39.9*, EBI2 block 6.9, APJ antagonist -11.3, APJ agonist -1.8 and CXCR6 confirm 6.0.
Screening CC(C)C[C@@H](CN1CCCC1CN1C(=S)NC[C@@H]1Cc1ccc(O)cc1)N1C[C@H](Cc2ccccc2)N(CCc2ccccc2)C1=S (stereo not given in full) returned CCR6 antag 9.4, CXCR6 inh 11.0 and EBI2 block 29.3.
For O=S(=O)(c1ccc(Cl)cc1)N1CCC(N2CCOCC2)CC1 the results were CCR6 antag 14.0, CXCR6 inh 7.8, EBI2 block 4.6, APJ antagonist 8.3 and APJ agonist -0.8.
For CCCN1C(=O)c2ccc(C(=O)Nc3cc(C)on3)cc2C1=O the results were CCR6 antag -11.9, CXCR6 inh 3.8, EBI2 block -9.0, APJ antagonist -14.7 and APJ agonist -6.2.
For CCOC(=O)Cc1c(C)nc2c(-c3cccc(Br)c3)c[nH]n2c1=O the results were CCR6 antag 19.4, CXCR6 inh 35.7*, EBI2 block 4.8, APJ antagonist 19.3, APJ agonist -2.1 and CXCR6 confirm 12.4.
CCOC(=O)c1cc2ccccc2n1C1CCN(C)CC1 was read as CXCR6 inh -2.0 and EBI2 block -12.9.
For CCOc1cc(/C=C2\C(=O)N(c3cccc(C(F)(F)F)c3)C(=O)c3ccccc32)ccc1O the results were CCR6 antag 46.3, CXCR6 inh 44.3*, EBI2 block 3.8, APJ antagonist 15.3, APJ agonist -2.1 and CXCR6 confirm 43.4*.
O=C(C#Cc1ccccc1)c1ccccc1 was read as CXCR6 inh 70.6*, EBI2 block 23.5 and CXCR6 confirm 71.8*.
`Cc1ccc(NC(=O)c2nc(S(=O)(=O)Cc3ccccc3C)ncc2Cl)cc1C` gave CCR6 antag 61.5*, CXCR6 inh 49.8*, EBI2 block 55.5*, APJ antagonist 21.0, APJ agonist -3.2 and CXCR6 confirm 59.8*.
O=C1C=CC(=O)N1CCCCCCCCCCN1C(=O)C=CC1=O was read as CCR6 antag 110.5*, CXCR6 inh 86.7*, EBI2 block 25.7 and CXCR6 confirm 50.6*.
For Cc1ccc(-c2cc(C(=O)NCCCn3ccnc3)c3ccccc3n2)s1 the results were CCR6 antag 4.7, CXCR6 inh 71.9*, EBI2 block -24.1, APJ antagonist -14.9, APJ agonist -1.9 and CXCR6 confirm -9.4.
For O=C(NC(=S)N1CCN(c2c(Cl)cccc2[N+](=O)[O-])CC1)c1cccs1 the results were CCR6 antag 45.0, CXCR6 inh 38.2*, EBI2 block 13.2, APJ antagonist 7.5, APJ agonist -3.1 and CXCR6 confirm 34.6.
Screening CC(NC(=O)c1cccc(S(=O)(=O)N2CCCCCC2)c1)c1ccccc1 (stereo not given) returned CCR6 antag 12.2, CXCR6 inh 8.2, EBI2 block -2.4, APJ antagonist -1.3 and APJ agonist -0.9.
`Cc1ccc(C(=O)NNC(=S)NC(=O)c2ccccc2)cc1` gave CXCR6 inh 36.1*, EBI2 block -6.2, APJ antagonist 12.2, APJ agonist -4.5 and CXCR6 confirm 44.4*.
For CNc1cnn(-c2ccc(C)cc2)c(=O)c1Cl the results were CCR6 antag 0.8, CXCR6 inh 56.1*, EBI2 block 0.6, APJ antagonist -7.0, APJ agonist 0.1 and CXCR6 confirm 1.7.
Screening C[C@@H]1CN([C@H](C)CO)S(=O)(=O)c2ccc(C3=CCCCC3)cc2O[C@H]1CN(C)C(=O)Cc1cccnc1 returned CXCR6 inh 3.8 and EBI2 block 3.0.
`CC(C)N1C(=O)c2ccccc2NC(=O)C1C(=O)NCc1ccccc1` (stereo not given) gave EBI2 block -6.1.
For O=C1CC(Sc2nnnn2-c2ccccc2)C(=O)N1c1cccc(Cl)c1 (stereo not given) the results were CXCR6 inh 94.0*, EBI2 block 7.4, APJ antagonist 26.9, APJ agonist -1.0 and CXCR6 confirm 59.2*.
Screening CC1C(=O)N(Cc2cn(Cc3ccco3)nn2)CCS(=O)(=O)N1Cc1ccc(-c2ccc(Cl)c(Cl)c2)cc1 (stereo not given) returned CXCR6 inh 67.1*, EBI2 block 10.8 and CXCR6 confirm -15.9.
O=C(O)c1ccccc1C(=O)Nc1ccccc1 was read as CCR6 antag -4.8, CXCR6 inh -0.2, EBI2 block 7.9, APJ antagonist 5.5 and APJ agonist -2.0.
`CN1C(=O)[C@H]2[C@@H](c3ccc(C(F)(F)F)cc3)N[C@]3(CCCN(Cc4ccc(C(F)(F)F)cc4)C3=O)[C@H]2C1=O` gave CXCR6 inh -4.5 and EBI2 block 10.9.
For CCOC(=O)C1CC(=NO)c2ccc(OC)c(OC)c2C1 (stereo not given) the results were CXCR6 inh -7.7 and EBI2 block -13.8.
For CCN(CC)C(=O)C1=C(C)N(Cc2ccc(C(C)(C)C)cc2)C(=O)C(CC(=O)NCc2ccco2)C1 (stereo not given) the results were CXCR6 inh 4.4 and EBI2 block -0.3.
CC(=O)Nc1ccc(Sc2ccc([N+](=O)[O-])o2)cc1 was read as CCR6 antag 57.0*, CXCR6 inh 51.7*, EBI2 block 27.1 and CXCR6 confirm 59.7*.
Screening O=C(CCCN1C(=O)c2ccccc2C1=O)Nc1ccccc1C(=O)N1CCOCC1 returned CCR6 antag 33.7, CXCR6 inh 65.6*, EBI2 block -4.8, APJ antagonist 10.7, APJ agonist 0.9 and CXCR6 confirm 10.2.
`Cc1ccc(C(C[N+](=O)[O-])n2nc(C)cc2C)cc1` (stereo not given) gave CCR6 antag 29.5, CXCR6 inh 6.8, EBI2 block -40.0, APJ antagonist -19.0 and APJ agonist 4.7.
For O=C(COC(=O)/C=C/c1cccc(Br)c1)NC1CCCCC1 the results were CCR6 antag 3.7, CXCR6 inh -5.7, EBI2 block 3.3, APJ antagonist -0.7 and APJ agonist -3.1.
For COc1ccc(NC(=S)NNc2ccc([N+](=O)[O-])cc2S(=O)(=O)Nc2ccc(C)cc2C)cc1 the results were CCR6 antag 77.2*, CXCR6 inh 49.2*, EBI2 block 13.9, APJ antagonist 0.9, APJ agonist 0.0 and CXCR6 confirm 56.4*.
`Cc1ccc(C(=O)CCC(=O)N2CCN(C/C=C/c3ccccc3)CC2)cc1` gave CXCR6 inh -4.4 and EBI2 block 11.2.
